Source: ChEMBL document CHEMBL1781932 (J Med Chem, 2011)
Converted amounts (≈) assume the structure as drawn.

How the values were obtained:
Assay type in all cases: functional
Staphylococcus aureus [1] = experiment: Antimicrobial activity against tetracycline-susceptible Staphylococcus aureus isolate 101 by CLSI dilution method
Staphylococcus aureus [2] = experiment: Antimicrobial activity against methicillin-, tetracycline-resistant Staphylococcus aureus isolate 161 harboring tetM gene by CLSI dilution method
Staphylococcus aureus [3] = experiment: Antimicrobial activity against tetracycline-resistant Staphylococcus aureus isolate 158 harboring tetK gene by CLSI dilution method
Enterococcus faecalis [4] = experiment: Antimicrobial activity against tetracycline-susceptible Enterococcus faecalis isolate 103 by CLSI dilution method
Outline: (§1)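 Broth microdilution per CLSI in fresh cation-adjusted Mueller Hinton broth, kept at 4 °C before testing, with defibrinated horse blood added as appropriate. Strains were from ATCC. MIC in µg/mL. Runs were accepted when comparator antibiotics against ATCC quality-control strains fell within recommended ranges.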

Enterococcus faecalis [5] = experiment: Antimicrobial activity against tetracycline-resistant Enterococcus faecalis isolate 159 harboring […] gene by CLSI dilution method
Streptococcus pneumoniae [6] = experiment: Antimicrobial activity against tetracycline-susceptible Streptococcus pneumoniae isolate 106 by CLSI dilution method; outline: as §1
Streptococcus pneumoniae [7] = experiment: Antimicrobial activity against tetracycline-resistant Streptococcus pneumoniae isolate 160 harboring tetM gene by CLSI dilution method
Escherichia coli [8] = experiment: Antimicrobial activity against tetracycline-susceptible Escherichia coli isolate 107 by CLSI dilution method; outline: as §1
Acinetobacter baumannii = experiment: Antimicrobial activity against tetracycline-susceptible Acinetobacter baumannii isolate 110 by CLSI dilution method; outline: as §1
Pseudomonas aeruginosa = experiment: Antimicrobial activity against tetracycline-susceptible Pseudomonas aeruginosa isolate 111 by CLSI dilution method; outline: as §1
Enterobacter cloacae = experiment: Antimicrobial activity against tetracycline-susceptible Enterobacter cloacae isolate 108 by CLSI dilution method; outline: as §1
Klebsiella pneumoniae [9] = experiment: Antimicrobial activity against tetracycline-susceptible Klebsiella pneumoniae isolate 109 by CLSI dilution method; outline: as §1
Klebsiella pneumoniae [10] = experiment: Antimicrobial activity against tetracycline-resistant Klebsiella pneumoniae isolate 153 harboring tetA gene by CLSI dilution method
Escherichia coli [11] = experiment: Antimicrobial activity against tetracycline-resistant Escherichia coli isolate 155 harboring tetA gene by CLSI dilution method

Compound: CN(C)[C@@H]1C(O)=C(C(N)=O)C(=O)[C@@]2(O)C(O)=C3C(=O)c4c(cc5ccc(CN6CCCCC6)cc5c4O)C[C@H]3C[C@@H]12
- MIC (Staphylococcus aureus [1]): 0.5 µg/mL (≈ 0.89 µM)
- MIC (Staphylococcus aureus [2]): 2 µg/mL (≈ 3.56 µM)
- MIC (Staphylococcus aureus [3]): 0.5 µg/mL (≈ 0.89 µM)
- MIC (Enterococcus faecalis [4]): 0.5 µg/mL (≈ 0.89 µM)
- MIC (Enterococcus faecalis [5]): 2 µg/mL (≈ 3.56 µM)
- MIC (Streptococcus pneumoniae [6]): 0.125 µg/mL (≈ 0.223 µM)
- MIC (Streptococcus pneumoniae [7]): 0.25 µg/mL (≈ 0.445 µM)
- MIC (Escherichia coli [8]): 2 µg/mL (≈ 3.56 µM)
- MIC (Acinetobacter baumannii): 1 µg/mL (≈ 1.78 µM)
- MIC (Pseudomonas aeruginosa): > 32 µg/mL
- MIC (Enterobacter cloacae): 8 µg/mL (≈ 14.2 µM)
- MIC (Klebsiella pneumoniae [9]): 8 µg/mL (≈ 14.2 µM)
- MIC (Klebsiella pneumoniae [10]): 8 µg/mL (≈ 14.2 µM)

Compound: CN(C)[C@@H]1C(O)=C(C(N)=O)C(=O)[C@@]2(O)C(O)=C3C(=O)c4c(cc5ccc(CN6CC(O)C6)cc5c4O)C[C@H]3C[C@@H]12
- MIC (Staphylococcus aureus [1]): 0.5 µg/mL (≈ 0.91 µM)
- MIC (Staphylococcus aureus [2]): 4 µg/mL (≈ 7.28 µM)
- MIC (Staphylococcus aureus [3]): 1 µg/mL (≈ 1.82 µM)
- MIC (Enterococcus faecalis [4]): 0.5 µg/mL (≈ 0.91 µM)
- MIC (Enterococcus faecalis [5]): 4 µg/mL (≈ 7.28 µM)
- MIC (Streptococcus pneumoniae [6]): 0.0625 µg/mL (≈ 0.114 µM)
- MIC (Streptococcus pneumoniae [7]): 0.5 µg/mL (≈ 0.91 µM)
- MIC (Escherichia coli [8]): 1 µg/mL (≈ 1.82 µM)
- MIC (Escherichia coli [11]): 8 µg/mL (≈ 14.6 µM)
- MIC (Acinetobacter baumannii): 4 µg/mL (≈ 7.28 µM)
- MIC (Pseudomonas aeruginosa): 32 µg/mL (≈ 58.2 µM)
- MIC (Enterobacter cloacae): 2 µg/mL (≈ 3.64 µM)
- MIC (Klebsiella pneumoniae [9]): 4 µg/mL (≈ 7.28 µM)
- MIC (Klebsiella pneumoniae [10]): 8 µg/mL (≈ 14.6 µM)

Compound: CN(C)[C@@H]1C(O)=C(C(N)=O)C(=O)[C@@]2(O)C(O)=C3C(=O)c4c(c(F)c5ccc(CN6CCCC6)cc5c4O)C[C@H]3C[C@@H]12
- MIC (Staphylococcus aureus [1]): 0.25 µg/mL (≈ 0.442 µM)
- MIC (Staphylococcus aureus [2]): 1 µg/mL (≈ 1.77 µM)
- MIC (Staphylococcus aureus [3]): 0.125 µg/mL (≈ 0.221 µM)
- MIC (Enterococcus faecalis [4]): 0.125 µg/mL (≈ 0.221 µM)
- MIC (Enterococcus faecalis [5]): 1 µg/mL (≈ 1.77 µM)
- MIC (Streptococcus pneumoniae [6]): 0.0313 µg/mL (≈ 0.0553 µM)
- MIC (Streptococcus pneumoniae [7]): 0.0313 µg/mL (≈ 0.0553 µM)
- MIC (Escherichia coli [8]): 1 µg/mL (≈ 1.77 µM)
- MIC (Escherichia coli [11]): 4 µg/mL (≈ 7.07 µM)
- MIC (Acinetobacter baumannii): 0.25 µg/mL (≈ 0.442 µM)
- MIC (Pseudomonas aeruginosa): 32 µg/mL (≈ 56.6 µM)
- MIC (Enterobacter cloacae): 4 µg/mL (≈ 7.07 µM)
- MIC (Klebsiella pneumoniae [9]): 2 µg/mL (≈ 3.54 µM)
- MIC (Klebsiella pneumoniae [10]): 4 µg/mL (≈ 7.07 µM)

Compound: CCCNCc1ccc2c(OC)c3c(c(O)c2c1)C(=O)C1=C(O)[C@]2(O)C(=O)C(C(N)=O)=C(O)[C@@H](N(C)C)[C@@H]2C[C@@H]1C3
- MIC (Staphylococcus aureus [1]): 0.25 µg/mL (≈ 0.442 µM)
- MIC (Staphylococcus aureus [2]): 2 µg/mL (≈ 3.54 µM)
- MIC (Staphylococcus aureus [3]): 0.0625 µg/mL (≈ 0.11 µM)
- MIC (Enterococcus faecalis [4]): 0.125 µg/mL (≈ 0.221 µM)
- MIC (Enterococcus faecalis [5]): 2 µg/mL (≈ 3.54 µM)
- MIC (Streptococcus pneumoniae [6]): 0.0156 µg/mL (≈ 0.0276 µM)
- MIC (Streptococcus pneumoniae [7]): 0.125 µg/mL (≈ 0.221 µM)
- MIC (Escherichia coli [8]): 1 µg/mL (≈ 1.77 µM)
- MIC (Escherichia coli [11]): 8 µg/mL (≈ 14.1 µM)
- MIC (Acinetobacter baumannii): 1 µg/mL (≈ 1.77 µM)
- MIC (Pseudomonas aeruginosa): 16 µg/mL (≈ 28.3 µM)
- MIC (Enterobacter cloacae): 1 µg/mL (≈ 1.77 µM)
- MIC (Klebsiella pneumoniae [9]): 1 µg/mL (≈ 1.77 µM)

Compound: COc1c2c(c(O)c3cc(CN4CCCC4)ccc13)C(=O)C1=C(O)[C@]3(O)C(=O)C(C(N)=O)=C(O)[C@@H](N(C)C)[C@@H]3C[C@@H]1C2
- MIC (Staphylococcus aureus [1]): 0.25 µg/mL (≈ 0.433 µM)
- MIC (Staphylococcus aureus [2]): 2 µg/mL (≈ 3.46 µM)
- MIC (Staphylococcus aureus [3]): 0.125 µg/mL (≈ 0.216 µM)
- MIC (Enterococcus faecalis [4]): 0.25 µg/mL (≈ 0.433 µM)
- MIC (Enterococcus faecalis [5]): 4 µg/mL (≈ 6.92 µM)
- MIC (Streptococcus pneumoniae [6]): 0.0156 µg/mL (≈ 0.027 µM)
- MIC (Streptococcus pneumoniae [7]): 0.25 µg/mL (≈ 0.433 µM)
- MIC (Escherichia coli [8]): 1 µg/mL (≈ 1.73 µM)
- MIC (Escherichia coli [11]): 8 µg/mL (≈ 13.8 µM)
- MIC (Acinetobacter baumannii): 1 µg/mL (≈ 1.73 µM)
- MIC (Pseudomonas aeruginosa): 16 µg/mL (≈ 27.7 µM)
- MIC (Enterobacter cloacae): 4 µg/mL (≈ 6.92 µM)
- MIC (Klebsiella pneumoniae [9]): 4 µg/mL (≈ 6.92 µM)
- MIC (Klebsiella pneumoniae [10]): 8 µg/mL (≈ 13.8 µM)

Compound: CNCc1ccc2c(N(C)C)c3c(c(O)c2c1)C(=O)C1=C(O)[C@]2(O)C(=O)C(C(N)=O)=C(O)[C@@H](N(C)C)[C@@H]2C[C@@H]1C3
- MIC (Staphylococcus aureus [1]): 0.25 µg/mL (≈ 0.454 µM)
- MIC (Staphylococcus aureus [2]): 2 µg/mL (≈ 3.63 µM)
- MIC (Staphylococcus aureus [3]): 0.5 µg/mL (≈ 0.908 µM)
- MIC (Enterococcus faecalis [4]): 0.5 µg/mL (≈ 0.908 µM)
- MIC (Enterococcus faecalis [5]): 4 µg/mL (≈ 7.26 µM)
- MIC (Streptococcus pneumoniae [6]): 0.125 µg/mL (≈ 0.227 µM)
- MIC (Streptococcus pneumoniae [7]): 0.5 µg/mL (≈ 0.908 µM)
- MIC (Escherichia coli [8]): 2 µg/mL (≈ 3.63 µM)
- MIC (Escherichia coli [11]): 32 µg/mL (≈ 58.1 µM)
- MIC (Acinetobacter baumannii): 2 µg/mL (≈ 3.63 µM)
- MIC (Pseudomonas aeruginosa): > 32 µg/mL
- MIC (Enterobacter cloacae): 8 µg/mL (≈ 14.5 µM)
- MIC (Klebsiella pneumoniae [9]): 4 µg/mL (≈ 7.26 µM)
- MIC (Klebsiella pneumoniae [10]): 32 µg/mL (≈ 58.1 µM)

Compound: CN(C)Cc1ccc2c(N(C)C)c3c(c(O)c2c1)C(=O)C1=C(O)[C@]2(O)C(=O)C(C(N)=O)=C(O)[C@@H](N(C)C)[C@@H]2C[C@@H]1C3
- MIC (Staphylococcus aureus [1]): 0.25 µg/mL (≈ 0.443 µM)
- MIC (Staphylococcus aureus [2]): 2 µg/mL (≈ 3.54 µM)
- MIC (Staphylococcus aureus [3]): 0.25 µg/mL (≈ 0.443 µM)
- MIC (Enterococcus faecalis [4]): 0.25 µg/mL (≈ 0.443 µM)
- MIC (Enterococcus faecalis [5]): 2 µg/mL (≈ 3.54 µM)
- MIC (Streptococcus pneumoniae [6]): < 0.0156 µg/mL
- MIC (Streptococcus pneumoniae [7]): 0.25 µg/mL (≈ 0.443 µM)
- MIC (Escherichia coli [8]): 2 µg/mL (≈ 3.54 µM)
- MIC (Acinetobacter baumannii): 16 µg/mL (≈ 28.3 µM)
- MIC (Pseudomonas aeruginosa): > 32 µg/mL
- MIC (Enterobacter cloacae): 32 µg/mL (≈ 56.7 µM)
- MIC (Klebsiella pneumoniae [9]): 8 µg/mL (≈ 14.2 µM)

Compound: CN(C)c1c2c(c(O)c3cc(F)ccc13)C(=O)C1=C(O)[C@]3(O)C(=O)C(C(N)=O)=C(O)[C@@H](N(C)C)[C@@H]3C[C@@H]1C2
- MIC (Staphylococcus aureus [1]): 0.25 µg/mL (≈ 0.476 µM)
- MIC (Staphylococcus aureus [2]): 1 µg/mL (≈ 1.9 µM)
- MIC (Staphylococcus aureus [3]): 0.125 µg/mL (≈ 0.238 µM)
- MIC (Enterococcus faecalis [4]): 0.25 µg/mL (≈ 0.476 µM)
- MIC (Enterococcus faecalis [5]): 0.25 µg/mL (≈ 0.476 µM)
- MIC (Streptococcus pneumoniae [6]): 2 µg/mL (≈ 3.81 µM)
- MIC (Streptococcus pneumoniae [7]): 4 µg/mL (≈ 7.61 µM)
- MIC (Escherichia coli [8]): > 32 µg/mL
- MIC (Escherichia coli [11]): > 32 µg/mL
- MIC (Acinetobacter baumannii): 16 µg/mL (≈ 30.4 µM)
- MIC (Pseudomonas aeruginosa): > 32 µg/mL
- MIC (Enterobacter cloacae): > 32 µg/mL
- MIC (Klebsiella pneumoniae [9]): > 32 µg/mL
- MIC (Klebsiella pneumoniae [10]): > 32 µg/mL

Compound: CN(C)c1cccc2c(O)c3c(cc12)C[C@H]1C[C@H]2[C@H](N(C)C)C(O)=C(C(N)=O)C(=O)[C@@]2(O)C(O)=C1C3=O
- MIC (Staphylococcus aureus [1]): 1 µg/mL (≈ 1.97 µM)
- MIC (Staphylococcus aureus [2]): 2 µg/mL (≈ 3.94 µM)
- MIC (Staphylococcus aureus [3]): 1 µg/mL (≈ 1.97 µM)
- MIC (Enterococcus faecalis [4]): 1 µg/mL (≈ 1.97 µM)
- MIC (Enterococcus faecalis [5]): 2 µg/mL (≈ 3.94 µM)
- MIC (Streptococcus pneumoniae [6]): 4 µg/mL (≈ 7.88 µM)
- MIC (Streptococcus pneumoniae [7]): 8 µg/mL (≈ 15.8 µM)
- MIC (Escherichia coli [11]): > 32 µg/mL
- MIC (Acinetobacter baumannii): 16 µg/mL (≈ 31.5 µM)
- MIC (Pseudomonas aeruginosa): > 32 µg/mL
- MIC (Enterobacter cloacae): > 32 µg/mL
- MIC (Klebsiella pneumoniae [9]): > 32 µg/mL
- MIC (Klebsiella pneumoniae [10]): > 32 µg/mL
